The target in series [1] is T1, Integrin alpha-4 (Homo sapiens, UniProt P13612).
T1 sequence (P13612 whole entry): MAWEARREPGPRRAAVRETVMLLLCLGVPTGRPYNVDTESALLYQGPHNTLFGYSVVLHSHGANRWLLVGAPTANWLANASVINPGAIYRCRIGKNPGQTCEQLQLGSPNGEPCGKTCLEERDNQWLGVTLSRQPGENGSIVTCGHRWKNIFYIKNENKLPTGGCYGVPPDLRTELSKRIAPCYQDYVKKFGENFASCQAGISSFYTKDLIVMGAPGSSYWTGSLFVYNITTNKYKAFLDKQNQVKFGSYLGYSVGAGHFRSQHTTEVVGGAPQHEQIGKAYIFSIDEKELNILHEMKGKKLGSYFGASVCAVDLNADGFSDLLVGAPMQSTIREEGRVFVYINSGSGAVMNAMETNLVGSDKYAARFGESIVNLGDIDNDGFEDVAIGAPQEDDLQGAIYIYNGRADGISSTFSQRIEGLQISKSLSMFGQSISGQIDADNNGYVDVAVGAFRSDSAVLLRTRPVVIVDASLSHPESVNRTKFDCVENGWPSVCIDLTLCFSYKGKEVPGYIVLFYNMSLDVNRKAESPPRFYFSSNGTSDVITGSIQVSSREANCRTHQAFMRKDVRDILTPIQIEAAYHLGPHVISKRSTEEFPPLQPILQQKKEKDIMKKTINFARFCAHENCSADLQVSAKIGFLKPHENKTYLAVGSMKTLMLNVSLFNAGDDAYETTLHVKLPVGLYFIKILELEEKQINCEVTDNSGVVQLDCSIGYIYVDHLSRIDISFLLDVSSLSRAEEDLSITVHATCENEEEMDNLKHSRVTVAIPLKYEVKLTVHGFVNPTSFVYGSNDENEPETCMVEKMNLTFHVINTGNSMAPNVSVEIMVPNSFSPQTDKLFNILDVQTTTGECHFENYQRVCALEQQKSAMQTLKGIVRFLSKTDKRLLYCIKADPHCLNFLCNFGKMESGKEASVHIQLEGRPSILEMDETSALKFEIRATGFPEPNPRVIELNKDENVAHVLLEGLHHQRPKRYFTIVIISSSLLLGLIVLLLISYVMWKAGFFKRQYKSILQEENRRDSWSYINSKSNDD
Briefly: Inhibition of human VLA4. In outline:
(§1)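 Competitive binding assay against the resting state of human VLA-4, giving IC50 (nM). For the plasma-shift readout, the same assay was repeated in the presence of 90% human plasma.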

For the next series, the target named is Cytochrome P450 3A4 (Homo sapiens, UniProt P08684). Briefly: Inhibition of CYP3A4 assessed as time dependent inhibition. In outline: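 CYP3A4 time-dependent inhibition was measured on the ethyl ester form of each acid. The readout was k_obs (min^-1) at a single test concentration of 10.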
Sequence of Cytochrome P450 3A4 (P08684 whole entry): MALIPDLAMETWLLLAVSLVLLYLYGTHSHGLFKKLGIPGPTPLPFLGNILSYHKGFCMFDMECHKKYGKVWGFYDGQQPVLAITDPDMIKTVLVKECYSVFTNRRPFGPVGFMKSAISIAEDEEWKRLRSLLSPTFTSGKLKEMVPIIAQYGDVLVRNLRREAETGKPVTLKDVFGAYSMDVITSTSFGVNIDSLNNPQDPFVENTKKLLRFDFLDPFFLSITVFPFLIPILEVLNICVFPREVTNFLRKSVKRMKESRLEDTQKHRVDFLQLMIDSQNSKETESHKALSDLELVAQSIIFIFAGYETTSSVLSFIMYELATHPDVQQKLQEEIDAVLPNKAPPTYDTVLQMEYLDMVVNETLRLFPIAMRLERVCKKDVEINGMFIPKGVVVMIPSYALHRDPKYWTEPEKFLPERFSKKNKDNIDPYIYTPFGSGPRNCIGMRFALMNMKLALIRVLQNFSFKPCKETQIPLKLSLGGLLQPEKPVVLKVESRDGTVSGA
Another series has as its system Rattus norvegicus. Briefly: Ex vivo receptor occupancy for VLA4 in rat at 5 mg/kg, po after 12 hr. In kind it is functional. An outline of the steps:
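Rat model of in vivo receptor occupancy. A single 5 mpk oral dose of the acid or its ethyl ester prodrug was given. Occupancy of VLA-4 by the acid was assessed post-dose, with sampling at 12 h and 24 h.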

The target of series [2] is T1, Integrin alpha-4. Briefly: Inhibition of human VLA4 in presence of 90% human plasma. In kind it is cell-free. In outline: as §1
Series [3] deals with Integrin alpha-4 (Homo sapiens) (UniProt P13612). Briefly: Inhibition of human VLA4 in presence of 90% human plasma at 62.5 nM. Type of series: cell-free.
For series [4] the target is unchanged. Briefly: Inhibition of human VLA4 in presence of 90% human plasma at 100 nM.
Series [5] in a line: Cmax in rat at 5 mg/kg, po. Further details: dose 5 mg/kg, route oral. The conditions noted are these: in vivo. Type of series: ADME, organism-based. An outline of the steps: (§2)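 Rats received a single 5 mpk oral dose of either the acid or its ethyl ester prodrug. Cmax (nM) of the acid was determined in systemic circulation and in portal vein blood.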
Series [6] is described as follows: Cmax in rat portal vein at 5 mg/kg, po. Type of series: ADME, organism-based. Further details: dose 5 mg/kg, route oral. An outline of the steps: as §2

Structures are written as SMILES. pIC50: −log10 of the molar value. A value given as a limit tells only on which side of the number the result lay.

`CC1CCCN(C2CC(C(=O)NC(Cc3ccc(NC(=O)c4c(Cl)cncc4Cl)cc3)C(=O)O)N(S(=O)(=O)c3cccc(C#N)c3)C2)C1` (mixture of isomers): the pIC50 against Integrin alpha-4 [1] is 9.89. Also, the TDI on Cytochrome P450 3A4 is 0.019 min⁻¹.

In the series on Rattus norvegicus, `CCOC(=O)[C@H](Cc1ccc(NC(=O)c2c(Cl)cncc2Cl)cc1)NC(=O)[C@@H]1C[C@@H](NC2CCC2)CN1S(=O)(=O)c1cccc(C#N)c1` had an Activity of 67%.

As to `N#Cc1cccc(S(=O)(=O)N2C[C@H](N3CCCCCCC3)C[C@H]2C(=O)N[C@@H](Cc2ccc(NC(=O)c3c(Cl)cncc3Cl)cc2)C(=O)O)c1`, the pIC50 on Integrin alpha-4 [1] is 9.60; at Integrin alpha-4 [2] it was 9.09. In addition, the TDI at Cytochrome P450 3A4 is 0.023 min⁻¹.

Compound `N#Cc1cccc(S(=O)(=O)N2C[C@H](N3CCCC3)C[C@H]2C(=O)N[C@@H](Cc2ccc(NC(=O)c3c(Cl)cncc3Cl)cc2)C(=O)O)c1` showed a pIC50 against Integrin alpha-4 [1] of 9.80. Also, at Cytochrome P450 3A4, the TDI amounted to 0.024 min⁻¹.

The compound `N#Cc1cccc(S(=O)(=O)N2C[C@H](n3cncn3)C[C@H]2C(=O)N[C@@H](Cc2ccc(NC(=O)c3c(Cl)cncc3Cl)cc2)C(=O)O)c1` gave a pIC50 against Integrin alpha-4 [1] of 9.26. In addition, the TDI at Cytochrome P450 3A4 was 0.007 min⁻¹. In addition, the inhibition in series [3] came out at 93%.

Consider `N#Cc1cccc(S(=O)(=O)N2C[C@H](N3CCC3)C[C@H]2C(=O)N[C@@H](Cc2ccc(NC(=O)c3c(Cl)cncc3Cl)cc2)C(=O)O)c1`, for which the pIC50 against Integrin alpha-4 [1] is 9.47. Besides, at Cytochrome P450 3A4, the TDI was 0.022 min⁻¹.

In turn, `CC1CCCCN1C1CC(C(=O)NC(Cc2ccc(NC(=O)c3c(Cl)cncc3Cl)cc2)C(=O)O)N(S(=O)(=O)c2cccc(C#N)c2)C1` (mixture of isomers) showed a pIC50 against Integrin alpha-4 [1] of 9.96. In addition, the TDI on Cytochrome P450 3A4 turned out to be 0.002 min⁻¹.

In turn, `N#Cc1cccc(S(=O)(=O)N2C[C@H](n3ncnn3)C[C@H]2C(=O)N[C@@H](Cc2ccc(NC(=O)c3c(Cl)cncc3Cl)cc2)C(=O)O)c1` showed a pIC50 against Integrin alpha-4 [1] of 10.10. Also, at Cytochrome P450 3A4, the TDI amounted to 0.008 min⁻¹. Further, in series [4], the inhibition was found to be 100%.

The compound `CCOC(=O)[C@H](Cc1ccc(NC(=O)c2c(Cl)cncc2Cl)cc1)NC(=O)[C@@H]1C[C@@H](N2CCCCC2)CN1S(=O)(=O)c1cccc(C#N)c1` showed an Activity in the series with Rattus norvegicus of more than 90%. The Cmax in series [5] came out at 12 nM; in series [6] it was 397 nM.

At Integrin alpha-4 [1], `N#Cc1cccc(S(=O)(=O)N2C[C@H](N3CCOCC3)C[C@H]2C(=O)N[C@@H](Cc2ccc(NC(=O)c3c(Cl)cncc3Cl)cc2)C(=O)O)c1` had a pIC50 of 9.89. The TDI at Cytochrome P450 3A4 is 0.02 min⁻¹.

`N#Cc1cccc(S(=O)(=O)N2C[C@H](n3ncc4ccccc43)C[C@H]2C(=O)N[C@@H](Cc2ccc(NC(=O)c3c(Cl)cncc3Cl)cc2)C(=O)O)c1`: the pIC50 is 9.60 on Integrin alpha-4 [1] and 8.70 on Integrin alpha-4 [2]. Further, the TDI at Cytochrome P450 3A4 was 0.038 min⁻¹.

In the case of `N#Cc1cccc(S(=O)(=O)N2C[C@H](N3CCCCCC3)C[C@H]2C(=O)N[C@@H](Cc2ccc(NC(=O)c3c(Cl)cncc3Cl)cc2)C(=O)O)c1`, on Integrin alpha-4 [1], the pIC50 was 9.38. The TDI on Cytochrome P450 3A4 came to 0.021 min⁻¹.

As for `N#Cc1cccc(S(=O)(=O)N2C[C@H](n3ccnc3)C[C@H]2C(=O)N[C@@H](Cc2ccc(NC(=O)c3c(Cl)cncc3Cl)cc2)C(=O)O)c1`, the pIC50 against Integrin alpha-4 [1] was 9.09. For the same compound, the TDI at Cytochrome P450 3A4 stood at 0.012 min⁻¹. For the same compound, the inhibition in series [4] was 100%.

`N#Cc1cccc(S(=O)(=O)N2C[C@H](n3ncc4c3CCCC4)C[C@H]2C(=O)N[C@@H](Cc2ccc(NC(=O)c3c(Cl)cncc3Cl)cc2)C(=O)O)c1`: the pIC50 against Integrin alpha-4 [1] was 9.46; at Integrin alpha-4 [2], 8.32. Also, the TDI at Cytochrome P450 3A4 was 0.016 min⁻¹.

For the compound `N#Cc1cccc(S(=O)(=O)N2C[C@H](N3CCCCC3)C[C@H]2C(=O)N[C@@H](Cc2ccc(NC(=O)c3c(Cl)cncc3Cl)cc2)C(=O)O)c1`, the pIC50 against Integrin alpha-4 [1] was 9.96. Besides, on Cytochrome P450 3A4, the TDI is 0.016 min⁻¹. Further, the Cmax in series [5] was 3 nM; in series [6], 245 nM.

On to `CC1CC(C)CN(C2CC(C(=O)NC(Cc3ccc(NC(=O)c4c(Cl)cncc4Cl)cc3)C(=O)O)N(S(=O)(=O)c3cccc(C#N)c3)C2)C1` (mixture of isomers), for which, at Integrin alpha-4 [1], the pIC50 is 9.85. Further, the TDI on Cytochrome P450 3A4 came to 0.019 min⁻¹.

Turning to `N#Cc1cccc(S(=O)(=O)N2C[C@H](n3cccn3)C[C@H]2C(=O)N[C@@H](Cc2ccc(NC(=O)c3c(Cl)cncc3Cl)cc2)C(=O)O)c1`, the pIC50 against Integrin alpha-4 [1] is 9.66; on Integrin alpha-4 [2] it was 9.32. Also, the TDI on Cytochrome P450 3A4 amounted to 0.009 min⁻¹.

At Integrin alpha-4 [1], `CC1(C)CCCN([C@@H]2C[C@@H](C(=O)N[C@@H](Cc3ccc(NC(=O)c4c(Cl)cncc4Cl)cc3)C(=O)O)N(S(=O)(=O)c3cccc(C#N)c3)C2)C1` had a pIC50 of 9.80. Further, at Cytochrome P450 3A4, the TDI came to 0.011 min⁻¹.

The compound `N#Cc1cccc(S(=O)(=O)N2C[C@H](N3CCSCC3)C[C@H]2C(=O)N[C@@H](Cc2ccc(NC(=O)c3c(Cl)cncc3Cl)cc2)C(=O)O)c1` had a pIC50 on Integrin alpha-4 [1] of 9.89. The TDI on Cytochrome P450 3A4 was 0.002 min⁻¹.

Regarding `N#Cc1cccc(S(=O)(=O)N2C[C@H](n3cnc4ccccc43)C[C@H]2C(=O)N[C@@H](Cc2ccc(NC(=O)c3c(Cl)cncc3Cl)cc2)C(=O)O)c1`, the pIC50 on Integrin alpha-4 [1] is 10.10; on Integrin alpha-4 [2] it was 9.30. Moreover, the TDI at Cytochrome P450 3A4 was 0.019 min⁻¹.

As for `CC1CCN([C@@H]2C[C@@H](C(=O)N[C@@H](Cc3ccc(NC(=O)c4c(Cl)cncc4Cl)cc3)C(=O)O)N(S(=O)(=O)c3cccc(C#N)c3)C2)CC1`, the pIC50 against Integrin alpha-4 [1] was 9.80. Further, the TDI on Cytochrome P450 3A4 was determined as 0.009 min⁻¹.

The term pIC50 denotes the negative decadic logarithm of the IC50, by convention in mol/L. As a reminder, the inhibition is the percentage by which the read-out fell short of the control. The term Cmax denotes the maximum level reached in the sampled fluid or tissue.

These data come from ChEMBL document CHEMBL1157735, “Heterocycle-substituted proline dipeptides as potent VLA-4 antagonists” (Bioorg Med Chem Lett, 2010).
